Measurements gathered from unrelated publications.
Each line is one published result; the experiments were not run side by side.
Target: Serine/threonine-protein kinase ICK (CILK1, Homo sapiens, UniProt Q9UPZ9)
One construct used (Q9UPZ9 1-632): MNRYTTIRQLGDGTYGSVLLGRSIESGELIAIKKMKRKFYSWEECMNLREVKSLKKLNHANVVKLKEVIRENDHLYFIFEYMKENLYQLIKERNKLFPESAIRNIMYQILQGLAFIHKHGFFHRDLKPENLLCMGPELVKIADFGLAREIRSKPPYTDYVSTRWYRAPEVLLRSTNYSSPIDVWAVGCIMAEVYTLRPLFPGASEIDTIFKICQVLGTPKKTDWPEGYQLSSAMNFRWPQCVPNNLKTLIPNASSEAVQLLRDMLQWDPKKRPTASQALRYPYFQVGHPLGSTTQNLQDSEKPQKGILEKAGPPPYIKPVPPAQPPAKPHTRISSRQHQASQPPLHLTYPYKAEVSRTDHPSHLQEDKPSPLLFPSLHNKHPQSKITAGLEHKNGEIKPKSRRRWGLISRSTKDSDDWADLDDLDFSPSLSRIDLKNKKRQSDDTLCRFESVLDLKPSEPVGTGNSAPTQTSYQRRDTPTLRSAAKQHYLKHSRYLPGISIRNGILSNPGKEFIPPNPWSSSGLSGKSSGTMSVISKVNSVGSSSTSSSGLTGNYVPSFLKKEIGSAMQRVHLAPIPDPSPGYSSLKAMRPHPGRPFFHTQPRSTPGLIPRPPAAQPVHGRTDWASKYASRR

FC(F)(F)Oc1cccc(-c2cnc3ccc(-c4ccncc4)nn23)c1  remaining binding (cell-free assay, competition with immobilised ligand; 5 µM): 4.5%
O=C(NCCCN1CCOCC1)c1ccc(Nc2ncc(Cl)c(-c3ccc(Cl)s3)n2)cc1  remaining binding (binding, competition with immobilised ligand; 1 µM): 62%
CN(C)C(=O)Cn1cc(-c2nc([C@@](C)(c3ccc(-c4cnc(N)nc4)cc3)C3CC3)no2)cn1  remaining binding (binding, competition with immobilised ligand; 1 µM): 100%
COc1cnc(Nc2cccc(S(N)(=O)=O)c2)nc1N1CCN(c2ccccc2)C(=O)C1  remaining binding (binding, competition with immobilised ligand; 1 µM): 75%
C[C@@]1(Cc2ccc(C#N)cc2)C(=O)N(c2cc(Cl)cc(Cl)c2)c2ncc(C(=O)NC3(c4nc(C5CCC5)no4)CC3)n21  remaining binding (cell-free assay, competition with immobilised ligand; 1 µM): 100%
N[C@H]1CCN(c2nccc(-c3cnn4ncccc34)n2)C1  remaining binding (binding; 1 µM): 100%
CCOCCn1cc(C(=O)Nc2ccc(-n3nc(-c4cccnc4)cc3C(F)(F)F)cn2)ccc1=O  remaining binding (cell-free assay, competition with immobilised ligand; 1 µM): 99%
O=C(Nc1c[nH]nc1C(=O)NC1CCNCC1)c1cc(F)cc(F)c1  remaining binding (binding, competition with immobilised ligand; 1 µM): 84%
C=CC(=O)N1CCC(C(=O)NCC(=O)N2CCN(c3nc(-c4cnc(N)nc4C(F)F)nc(N4CCOCC4)n3)CC2)CC1  remaining binding (binding, competition with immobilised ligand; 1 µM): 95%
O=C(Nc1cccnn1)N1CC(C/C=C/c2cncc(Oc3ccc(C(F)(F)F)cn3)n2)C1  remaining binding (cell-free assay, competition with immobilised ligand; 1 µM): 80%
CN(c1nccc(-c2cnn3ncccc23)n1)C1CC1  remaining binding (binding; 1 µM): 100%
O=C(c1ccc(Nc2nccc(-c3cc4ccccc4s3)n2)cc1)N1CCC(N2CCCC2)CC1  remaining binding (binding, competition with immobilised ligand; 1 µM): 74%
C[C@H]1CCN(c2nccc(-c3cnn4ncccc34)n2)C1  remaining binding (binding; 1 µM): 64%
O=C(Nc1cccnn1)N1CCC(=Cc2cccc(Oc3ccc(C(F)(F)F)cn3)c2)CC1  remaining binding (cell-free assay, competition with immobilised ligand; 1 µM): 91%
CC1CCCN1c1nccc(-c2cnn3ncccc23)n1 (stereo not drawn)  remaining binding (binding; 1 µM): 100%
COc1cnc(Nc2cccc(S(N)(=O)=O)c2)nc1N1CCN(c2ccccc2)CC1  remaining binding (binding, competition with immobilised ligand; 1 µM): 72%
c1cncc(-c2cccc(Nc3nccc(NC4CCCCC4)n3)c2)c1  remaining binding (binding, competition with immobilised ligand; 10 µM): 50%
CN(C)c1nccc(-c2cnn3ncccc23)n1  remaining binding (binding; 1 µM): 91%
O=C(NCCCN1CCOCC1)c1ccc(Nc2nccc(-c3cc4ccccc4s3)n2)cc1  remaining binding (binding, competition with immobilised ligand; 1 µM): 64%
CN(C)c1nccc(-c2cnc3ncccn23)n1  remaining binding (binding; 1 µM): 81%
CNCc1ccccc1-c1csc([C@H](C)Nc2nc(C)nc3cc(OC)c(OC)cc23)c1  remaining binding (cell-free assay, competition with immobilised ligand; 1 µM): 86%
